# Laboratory results from publication PMC4013241 (Molecular cancer therapeutics, 2014).
# Marks after values point to notes of the source that are not given here.
# Columns and labels:
# [1] = test system: p-Akt, phosphorylation of its downstream proteins and p-Erk; assay: Western blot of p-Akt, its downstream proteins and p-Erk in U87 cells; format: cell-based, human; conditions: 70 μM ON1231120 or 10 μM ON1231320, 1 h
# How it was run: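 U87 cells on 10 cm plates, 1 h exposure to test compound. Lysates were prepared in buffer with PMSF and phosphatase/protease inhibitors, sonicated, held 30 min on ice and cleared at 21,000 × g for 10 min at 4°C. Blotting used 20 μg protein on SDS-PAGE and PVDF, blocked in 5% nonfat milk. Primary antibodies 1 h at room temperature or overnight at 4°C.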
# U87 cells [2] = assay: Annexin V apoptosis by flow cytometry; format: cell-based, human; conditions: 24 h
# How it was run: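 U87 cells in 12-well plates, cultured overnight, then exposed 24 h to test compound (6.3 μM), an EGFR inhibitor (13.3 μM) or both. Floating and attached cells were pooled and stained with Annexin V-FITC (10 μg/ml) in HEPES-buffered saline (pH 7.4) with Ca2+ and Mg2+. Flow cytometry at 5000 events/sample. Reported as mean ± S.D. of three experiments.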
# U87 cells [3] = assay: Flow cytometric cell cycle analysis; format: cell-based, human; conditions: 24 h
# [4] = test system: phosphorylated Akt, CREB, JNK pan, Erk, p38γ; assay: Human phospho-MAPK array in U87 cells; format: cell-based; conditions: 6.3 μM, 1 h
# How it was run: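 U87 cells on 10 cm plates were exposed to 6.3 μM test compound for 1 h, rinsed in cold PBS and lysed at 1 × 10^7 cells/ml, rocking 30 min at 4°C. 200 μg of supernatant protein was mixed with detection antibody cocktail for 1 h at room temperature. The mixture was applied to array membranes overnight at 4°C, then streptavidin-HRP for 30 min. Chemiluminescent spots were recorded on X-ray film.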
# p-mTOR [S2481 and 2448] = assay: Immunoblot of p-mTOR in U87 cells; format: cell-based, human; conditions: 6.3 μM ON123300 alone or with 13.3 μM GFN, 1 h
# How it was run: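 U87 cells were treated 1 h with 6.3 μM test compound, 13.3 μM EGFR inhibitor or both. Lysis buffer held PMSF plus phosphatase and protease inhibitors; lysates were sonicated and spun at 21,000 × g. 20 μg protein per lane went on SDS-PAGE and PVDF, blocked in 5% milk. Primary antibody was 1 h at room temperature or overnight at 4°C. Bands quantified densitometrically as percentages; mean ± S.D. of three experiments.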
# p-Akt [5] = assay: p-Akt in GBM39 cells; format: cell-based; conditions: Homo sapiens, GBM39, read-out: nadir p-Akt inhibition relative to the control
# p-Erk [6] = assay: p-Erk in GBM39 cells; format: cell-based, human; conditions: 4μM
# [7] = test system: panel of 11 glioma models including a patient-derived model [GBM10]; assay: SRB cytotoxicity assay, panel of glioma models; format: cell-based, human; conditions: compared with U87 cells; Fig. S1
# [8] = test system: p-Erk in intracerebral U87 brain tumors; assay: In vivo pharmacodynamics: p-Erk in brain tumor; parameters: species or system mouse
# How it was run: (§1)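 NIH Swiss nude mice carried U87 cells (10^6 in 10 μl PBS) implanted stereotactically into the caudate putamen. Test compound was given as an IV tail-vein bolus of 5 or 25 mg/kg, or 25 mg/kg 1 h after oral EGFR inhibitor (200 mg/kg). Tumours were collected from 5 min to 10 h (17 h with co-dosing) and lysed at 20 μl buffer/mg. Phospho/total Akt and Erk were measured by MSD as percent of control, at least three mice per time point. ABEC was reported in %-h.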
# p-C-Raf S259 = assay: Western blot of p-C-Raf S259 in U87 or U87PTEN cells; format: cell-based, human; conditions: 6.3 μM, 1 h
# How it was run: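 U87 or PTEN-expressing U87 cells in 6-well plates were pretreated 1 h with vehicle, 50 μM LY294002 or 1 μM wortmannin. Test compound was then added at 6.3 μM for 1 h. Lysates (20 μg protein) were resolved by SDS-PAGE, transferred to PVDF, blocked in 5% milk and immunoblotted.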
# p-Erk [9] = assay: p-Erk in U87 cells by western blot / MSD assay; format: cell-based, human
# How it was run: (§2)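 U87 cells received increasing test compound concentrations for 1 h, or 6.3 μM over a time course. Phospho- and total Akt/Erk were measured by western blot or MSD multispot immunoassay, loading 20 μg (Akt) or 5 μg (Erk) lysate in duplicate. Plates were incubated overnight at 4°C, then detection antibody for 2 h at room temperature. Signals were background-corrected; phospho/total percentage expressed relative to control.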
# Akt = assay: Biochemical kinase screen
# ABC transporters = conditions: based on previous studies; cited from earlier work
# P70S6K phosphorylation = assay: Western blot of phosphorylated P70S6K in U87 cells; format: cell-based, human; conditions: 6.3 μM, 1 h, mean ± S.D.
# How it was run: (§3)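 U87 cells in DMEM with 10% FBS at 37°C, 5% CO2, grown on 10 cm plates and exposed to test compound for 1 h. Lysed on ice in buffer containing PMSF, phosphatase and protease inhibitors; 20 μg protein run on SDS-PAGE and blotted to PVDF. Detected with IRDye/Alexa 680 secondaries and quantified by Odyssey imaging against total protein and β-actin, relative to control. Blots repeated at least three times.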
# [10] = test system: 40S ribosomal protein S6 [rpS6] phosphorylation; assay: Western blot of phosphorylated rpS6 in U87 cells; format: cell-based, human; conditions: 6.3 μM, 1 h, mean ± S.D.
# How it was run: as §3
# p-Akt [11] = assay: p-Akt in U87 cells by western blot / MSD assay; format: cell-based, human; conditions: 6.3 μM
# How it was run: as §2
# [12] = test system: p-Akt in intracerebral U87 brain tumors; assay: In vivo pharmacodynamics: p-Akt in brain tumor; parameters: species or system mouse; conditions: for p-Akt nadir, of control: within 30 min
# How it was run: as §1
# Rb S780 phosphorylation = assay: Western blot of phosphorylated Rb S780 in U87 cells; format: cell-based, human; conditions: 6.3 μM, 1 h, mean ± S.D.
# How it was run: as §3
# [13] = In vivo pharmacokinetics in mice bearing intracerebral U87 tumors; parameters: species or system mouse; conditions: for AUC / Kp / Tmax / clearance / Vd / half-life: NIH Swiss nude, mouse, iv; for Kp: Pbt (brain tumor partition coefficient, AUCbt/AUCp); for clearance: CL; for Vd: Vss; for half-life: t½; for peak concentration in brain: at 5 min
# How it was run: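 Same intracerebral U87 nude-mouse model, single IV tail-vein bolus of 5 or 25 mg/kg. Plasma, normal brain and tumour were taken from 3–4 mice per time point (5 min–10 h). Tissues were saline-rinsed and homogenised 20% w/w in water. Samples (10 μl) were protein-precipitated with 40 μl cold acetonitrile and quantified by ESI LC/MS/MS. Noncompartmental analysis; AUC to last observable concentration by linear-log interpolation.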
# VEGFR3 = VEGFR3 (Homo sapiens, UniProt P35916); assay: Biochemical kinase screen
# Sequence of VEGFR3 (P35916 25-1363): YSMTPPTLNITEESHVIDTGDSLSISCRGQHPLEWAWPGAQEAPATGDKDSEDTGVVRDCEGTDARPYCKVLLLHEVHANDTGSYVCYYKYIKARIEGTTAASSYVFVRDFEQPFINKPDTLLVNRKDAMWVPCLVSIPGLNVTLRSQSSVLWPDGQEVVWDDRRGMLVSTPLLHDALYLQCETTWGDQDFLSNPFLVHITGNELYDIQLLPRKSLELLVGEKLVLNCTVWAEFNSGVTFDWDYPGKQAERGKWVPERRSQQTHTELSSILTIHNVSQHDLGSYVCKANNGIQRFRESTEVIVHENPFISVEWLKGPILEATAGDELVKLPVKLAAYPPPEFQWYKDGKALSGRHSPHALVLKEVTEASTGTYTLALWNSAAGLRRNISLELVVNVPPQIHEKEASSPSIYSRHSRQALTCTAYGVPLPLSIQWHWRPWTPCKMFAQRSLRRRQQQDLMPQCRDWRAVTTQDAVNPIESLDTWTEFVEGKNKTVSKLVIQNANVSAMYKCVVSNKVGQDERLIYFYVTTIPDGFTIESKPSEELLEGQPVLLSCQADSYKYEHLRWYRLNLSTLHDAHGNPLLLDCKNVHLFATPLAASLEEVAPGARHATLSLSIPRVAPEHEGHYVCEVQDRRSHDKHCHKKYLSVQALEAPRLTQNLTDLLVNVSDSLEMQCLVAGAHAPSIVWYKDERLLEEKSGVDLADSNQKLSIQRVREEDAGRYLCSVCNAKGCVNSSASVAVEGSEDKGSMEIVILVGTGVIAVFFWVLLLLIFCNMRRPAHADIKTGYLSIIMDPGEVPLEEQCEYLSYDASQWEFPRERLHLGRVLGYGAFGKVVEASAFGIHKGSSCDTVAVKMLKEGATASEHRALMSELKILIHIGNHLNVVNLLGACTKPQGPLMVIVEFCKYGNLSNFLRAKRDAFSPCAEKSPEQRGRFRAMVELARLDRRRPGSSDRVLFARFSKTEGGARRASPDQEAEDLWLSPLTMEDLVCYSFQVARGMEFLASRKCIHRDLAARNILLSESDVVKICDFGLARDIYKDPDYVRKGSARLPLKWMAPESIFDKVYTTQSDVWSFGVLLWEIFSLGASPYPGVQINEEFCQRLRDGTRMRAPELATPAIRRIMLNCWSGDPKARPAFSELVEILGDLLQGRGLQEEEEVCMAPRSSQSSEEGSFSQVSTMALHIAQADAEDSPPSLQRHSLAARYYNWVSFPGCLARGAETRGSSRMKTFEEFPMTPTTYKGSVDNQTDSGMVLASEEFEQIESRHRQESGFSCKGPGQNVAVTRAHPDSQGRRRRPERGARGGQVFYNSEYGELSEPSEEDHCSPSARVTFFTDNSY
# [14] = plasma, 5 mg/kg, ON123300 5 mg/kg IV
# [15] = plasma, 25 mg/kg, ON123300 25 mg/kg IV
smiles,measurement,setting,value
Cn1c(=O)c(S(=O)(=O)c2ccc(F)cc2F)cc2cnc(Nc3ccc4[nH]ccc4c3)nc21 [ON1231320],"effects on p-Akt, its downstream proteins and p-Erk",[1],negligible effects
"COc1cc2ncnc(Nc3ccc(F)c(Cl)c3)c2cc1OCCCN1CCOCC1 [GFN, gefitinib, reference compound]",apoptotic cell death (Annexin V staining),U87 cells [2],did not cause apoptotic cell death
same,percentage of cells in the G1 phase,"U87 cells [3]; 13.3 μM GFN, control 66 ± 0.9%",80.9 ± 2.5%
CN1CCN(c2ccc(Nc3ncc4cc(C#N)c(=O)n(C5CCCC5)c4n3)cc2)CC1 [ON123300],p-Erk and p38γ levels,[4],increased
same,"phosphorylated Akt, CREB and JNK pan expression levels",[4],decreased
same,expression of p-mTOR S2448,p-mTOR [S2481 and 2448],86% ± 3.1
same,expression of p-mTOR S2481,p-mTOR [S2481 and 2448],102% ± 5.2
same,inhibition at 4 µM,p-Akt [5],55%
same,peak p-Erk activation relative to the control,p-Erk [6],174%
same,inhibition of cell proliferation in a panel of 11 glioma models,[7],quite comparable to that observed to U87 cells
same,p-Erk spike at 5 min,"[8]; ON123300 5 mg/kg IV, 5 min",159%
same,p-Erk maximum relative to baseline,[8]; ON123300 25 mg/kg IV,161%
same,"p-Erk, of control, at 17 h","[8]; ON123300 25 mg/kg IV plus oral 200 mg/kg GFN, 17 h following the ON123300 dose",80%
same,p-Erk peak activation,"[8]; ON123300 25 mg/kg IV plus oral 200 mg/kg GFN, at 5 min",120%
same,ABEC p-Erk,"[8]; ON123300 25 mg/kg IV plus oral 200 mg/kg GFN, below the baseline",273.9 %-h
same,ABEC p-Erk,"[8]; ON123300 25 mg/kg IV, ABEC above the baseline",144.1^# %_h
same,ABEC p-Erk,"[8]; ON123300 25 mg/kg IV, above the baseline",144 %-h
same,p-C-Raf S259 expression,p-C-Raf S259,partially decreased
same,p-Erk relative to control,"p-Erk [9]; 6.3 μM, 1 h, western blot, mean ± S.D.",120 % ± 6.9
same,p-Erk elevation relative to pre-treatment,"p-Erk [9]; 6.3 μM, over 6 h",about 2 fold
same,concentration giving 100% increase in p-Erk compared to vehicle,"p-Erk [9]; 1 h, western blot and MSD",about 7 μM
same,direct inhibition of Akt,Akt,did not directly inhibit
same,substrate for the ABC transporters,ABC transporters,unlikely to be a substrate
same,apoptotic cell death (Annexin V staining),U87 cells [2],induced cell death by apoptosis in a dose-dependent manner
same,phosphorylation of P70S6K relative to control,P70S6K phosphorylation,31.8 %± 2.1
same,phosphorylation of rpS6 relative to control,[10],60.5% ± 1.0
same,time of p-Akt nadir,p-Akt [11],30 min
same,phosphorylation of Akt relative to control,"p-Akt [11]; 1 h, western blot, mean ± S.D.",40.1% ± 5.7
same,change in p-Akt ABEC from 5 mg/kg to 25 mg/kg,[12]; IV,5 fold
same,ABEC p-Akt,[12]; ON123300 5 mg/kg IV,63.2 %_h
same,"p-Akt nadir, of control",[12]; ON123300 5 mg/kg IV,73%
same,ABEC p-Akt,[12]; ON123300 25 mg/kg IV,304.9 %_h
same,ABEC p-Akt,[12]; ON123300 25 mg/kg IV 1 h after oral 200 mg/kg GFN,765.0 %_h
same,ABEC p-Akt,[12]; ON123300 25 mg/kg IV plus oral 200 mg/kg GFN,765 %-h
same,p-Akt nadir,"[12]; ON123300 25 mg/kg IV plus oral 200 mg/kg GFN, at 4 h after the ON123300 dose",about 30%
same,p-Akt level at 10 h,"[12]; ON123300 25 mg/kg IV, 10 h",~60%
same,"p-Akt nadir, of control",[12]; ON123300 25 mg/kg IV,60%
same,phosphorylation of Rb S780 relative to control,Rb S780 phosphorylation,54.5% ± 6.3
same,AUC,"[13]; brain tumor, 5 mg/kg, AUCbt, ON123300 5 mg/kg IV",6890 ng·h/mL
same,Kp,"[13]; brain tumor, 5 mg/kg, ON123300 5 mg/kg IV",5.7
same,AUC,"[13]; brain tumor, 25 mg/kg, AUCbt, brain tumor, ON123300 25 mg/kg IV 1 h after oral 200 mg/kg GFN",49400 ng·h/mL
same,AUC,"[13]; brain tumor, 25 mg/kg, AUCbt, ON123300 25 mg/kg IV",63200 ng·h/mL
same,Kp,"[13]; brain tumor, 25 mg/kg, ON123300 25 mg/kg IV",15
same,Tmax,"[13]; brain tumor, 25 mg/kg, Tmax brain tumor, ON123300 25 mg/kg IV",1 h
same,AUC,"[13]; brain, 5 mg/kg, AUCb, ON123300 5 mg/kg IV",3120 ng·h/mL
same,AUC,"[13]; brain, 25 mg/kg, AUCb, ON123300 25 mg/kg IV",11700 ng·h/mL
same,Tmax,"[13]; brain, 25 mg/kg, Tmax brain, ON123300 25 mg/kg IV",0.083 h
same,AUC,"[13]; plasma, 5 mg/kg, AUCp, ON123300 5 mg/kg IV",1210 ng·h/mL
same,clearance,[13]; [14],69.1 mL/min/kg
same,Vd,"[13]; plasma, 5 mg/kg, plasma, ON123300 5 mg/kg IV",3.6 L/kg
same,half-life,[13]; [14],1.5 h
same,AUC,"[13]; plasma, 25 mg/kg, AUCp, ON123300 25 mg/kg IV",4220 ng·h/mL
same,clearance,[13]; [15],98.7 mL/min/kg
same,Vd,"[13]; plasma, 25 mg/kg, plasma, ON123300 25 mg/kg IV",10.2 L/kg
same,half-life,[13]; [15],1.5 h
same,reduction in the total clearance of ON123300 in the presence of GFN,"[13]; ON123300 25 mg/kg IV, oral 200 mg/kg GFN",33%
same,Cmax brain tumor,"[13]; brain tumor, ON123300 5 mg/kg IV",6493 ng/mL
same,Cmax brain tumor,"[13]; brain tumor, ON123300 25 mg/kg IV",27250 ng/mL
same,Cmax brain tumor,"[13]; brain tumor, ON123300 25 mg/kg IV 1 h after oral 200 mg/kg GFN",20900 ng/mL
same,peak concentration in brain,"[13]; brain, ON123300 5 mg/kg IV",5735 ng/g
same,peak concentration in brain,"[13]; brain, ON123300 25 mg/kg IV",12432 ng/g
same,Cmax brain,"[13]; brain, ON123300 25 mg/kg IV",12432.5 ng/mL
same,Cmax brain,"[13]; brain, ON123300 25 mg/kg IV 1 h after oral 200 mg/kg GFN",16300 ng/mL
same,increase in AUCp from 5 mg/kg to 25 mg/kg,"[13]; plasma, IV",3.5 fold
same,increase in the percentage of cells in the G2/M phase vs control,U87 cells [3],~2.5 fold
same,percentage of cells in the G2/M phase,"U87 cells [3]; 6.3 μM ON123300 alone or with 13.3 μM GFN, control 10.4 ± 0.6%",38.2 ± 01.4%
same,inhibitory action against VEGFR3,VEGFR3,appreciable inhibitory action
